{"source": "ChEMBL document CHEMBL1127451", "about": "“Benzoselenazolinone derivatives designed to be glutathione peroxidase mimetics feature inhibition of cyclooxygenase/5-lipoxygenase pathways and anti-inflammatory activity” (1994)", "type_in_all_cases": "functional", "key": {"Rattus norvegicus [1]": {"system": "Rattus norvegicus", "experiment": "Tested for acute anti-inflammatory activity of the antirat serum-induced edema in rats at dose of 0.1 mg/kg at time interval- 1 hr", "summary_of_the_method": "(§1)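 Oral dosing of fasted Wistar rats (200–240 g, six per group) with drug in 0.5 mL 2% gelatin; 1 h later 0.1 mL rabbit antirat serum given by subplantar injection into hind paw.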"}, "Rattus norvegicus [2]": {"system": "Rattus norvegicus", "experiment": "Tested for acute anti-inflammatory activity of carrageenan-induced foot edema in rats at dose of 10 mg/kg at time interval- 3h", "summary_of_the_method": "(§2)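 Fasted male-unspecified Wistar rats (200–240 g), groups of six, dosed orally with drug in 0.5 mL 2% gelatin; 1 h later 0.1 mL carrageenan (2% in […]) injected subplantar into hind paw. Paw volume by water plethysmometer at 0, 0.5, 1, 2, 3, 4 h; mean swelling versus vehicle-treated group expressed as percent inhibition.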"}, "Rattus norvegicus [3]": {"system": "Rattus norvegicus", "experiment": "Tested for acute anti-inflammatory activity of carrageenan-induced foot edema in rats at dose of 1 mg/kg at time interval- 0.5 hr", "summary_of_the_method": "as §2"}, "Rattus norvegicus [4]": {"system": "Rattus norvegicus", "experiment": "Tested for acute anti-inflammatory activity of the antirat serum-induced edema in rats at dose of 0.1 mg/kg at time interval- 2 hr", "summary_of_the_method": "as §1"}, "Rattus norvegicus [5]": {"system": "Rattus norvegicus", "experiment": "Tested for acute anti-inflammatory activity of the antirat serum-induced edema in rats at dose of 10 mg/kg at time interval- 0.5 hr", "summary_of_the_method": "as §1"}, "Rattus norvegicus [6]": {"system": "Rattus norvegicus", "experiment": "Tested for acute anti-inflammatory activity of the antirat serum-induced edema in rats at dose of 10 mg/kg at time interval- 3h", "summary_of_the_method": "as §1"}, "Rattus norvegicus [7]": {"system": "Rattus norvegicus", "experiment": "Tested for acute anti-inflammatory activity of the antirat serum-induced edema in rats at dose of 10 mg/kg at time interval- 1 hr", "summary_of_the_method": "as §1"}, "Rattus norvegicus [8]": {"system": "Rattus norvegicus", "experiment": "Tested for acute anti-inflammatory activity of the antirat serum-induced edema in rats at dose of 10 mg/kg at time interval- 4 hr", "summary_of_the_method": "as §1"}, "Rattus norvegicus [9]": {"system": "Rattus norvegicus", "experiment": "Tested for acute anti-inflammatory activity of the antirat serum-induced edema in rats at dose of 10 mg/kg at time interval- 2 hr", "summary_of_the_method": "as §1"}, "Rattus norvegicus [10]": {"system": "Rattus norvegicus", "experiment": "Tested for acute anti-inflammatory activity of carrageenan-induced foot edema in rats at dose of 1 mg/kg at time interval- 4 hr", "summary_of_the_method": "as §2"}, "Rattus norvegicus [11]": {"system": "Rattus norvegicus", "experiment": "Tested for acute anti-inflammatory activity of the antirat serum-induced edema in rats at dose of 0.1 mg/kg at time interval- 0.5 hr", "summary_of_the_method": "as §1"}, "Rattus norvegicus [12]": {"system": "Rattus norvegicus", "experiment": "Tested for acute anti-inflammatory activity of carrageenan-induced foot edema in rats at dose of 10 mg/kg at time interval- 1 hr", "summary_of_the_method": "as §2"}, "Rattus norvegicus [13]": {"system": "Rattus norvegicus", "experiment": "Tested for acute anti-inflammatory activity of carrageenan-induced foot edema in rats at dose of 0.1 mg/kg at time interval- 0.5 hr", "summary_of_the_method": "as §2"}, "Rattus norvegicus [14]": {"system": "Rattus norvegicus", "experiment": "Tested for acute anti-inflammatory activity of carrageenan-induced foot edema in rats at dose of 1 mg/kg at time interval- 1 hr", "summary_of_the_method": "as §2"}, "Rattus norvegicus [15]": {"system": "Rattus norvegicus", "experiment": "Tested for acute anti-inflammatory activity of carrageenan-induced foot edema in rats at dose of 0.1 mg/kg at time interval- 4 hr", "summary_of_the_method": "as §2"}, "Rattus norvegicus [16]": {"system": "Rattus norvegicus", "experiment": "Tested for acute anti-inflammatory activity of carrageenan-induced foot edema in rats at dose of 10 mg/kg at time interval- 2 hr", "summary_of_the_method": "as §2"}, "Rattus norvegicus [17]": {"system": "Rattus norvegicus", "experiment": "Tested for acute anti-inflammatory activity of the antirat serum-induced edema in rats at dose of 1 mg/kg at time interval- 0.5 hr", "summary_of_the_method": "as §1"}, "Rattus norvegicus [18]": {"system": "Rattus norvegicus", "experiment": "Tested for acute anti-inflammatory activity of carrageenan-induced foot edema in rats at dose of 0.1 mg/kg at time interval- 2 hr", "summary_of_the_method": "as §2"}, "Rattus norvegicus [19]": {"system": "Rattus norvegicus", "experiment": "Tested for acute anti-inflammatory activity of the antirat serum-induced edema in rats at dose of 1 mg/kg at time interval- 2 hr", "summary_of_the_method": "as §1"}, "Rattus norvegicus [20]": {"system": "Rattus norvegicus", "experiment": "Tested for acute anti-inflammatory activity of the antirat serum-induced edema at dose of 1 mg/kg at time interval- 3h", "summary_of_the_method": "as §1"}, "Rattus norvegicus [21]": {"system": "Rattus norvegicus", "experiment": "Tested for acute anti-inflammatory activity of carrageenan-induced foot edema in rats at dose of 10 mg/kg at time interval- 0.5 hr", "summary_of_the_method": "as §2"}, "Rattus norvegicus [22]": {"system": "Rattus norvegicus", "experiment": "Tested for acute anti-inflammatory activity of the antirat serum-induced edema in rats at dose of 1 mg/kg at time interval- 4 hr", "summary_of_the_method": "as §1"}, "Rattus norvegicus [23]": {"system": "Rattus norvegicus", "experiment": "Tested for acute anti-inflammatory activity of carrageenan-induced foot edema in rats at dose of 1 mg/kg at time interval- 3h", "summary_of_the_method": "as §2"}, "Rattus norvegicus [24]": {"system": "Rattus norvegicus", "experiment": "Tested for acute anti-inflammatory activity of carrageenan-induced foot edema in rats at dose of 0.1 mg/kg at time interval- 3h", "summary_of_the_method": "as §2"}, "Rattus norvegicus [25]": {"system": "Rattus norvegicus", "experiment": "Tested for acute anti-inflammatory activity of the antirat serum-induced edema in rats at dose of 1 mg/kg at time interval- 1 hr", "summary_of_the_method": "as §1"}, "Rattus norvegicus [26]": {"system": "Rattus norvegicus", "experiment": "Tested for acute anti-inflammatory activity of carrageenan-induced foot edema in rats at dose of 0.1 mg/kg at time interval- 1 hr", "summary_of_the_method": "as §2"}, "Rattus norvegicus [27]": {"system": "Rattus norvegicus", "experiment": "Tested for acute anti-inflammatory activity of carrageenan-induced foot edema in rats at dose of 1 mg/kg at time interval- 2 hr", "summary_of_the_method": "as §2"}, "Rattus norvegicus [28]": {"system": "Rattus norvegicus", "experiment": "Tested for acute anti-inflammatory activity of the antirat serum-induced edema in rats at dose of 0.1 mg/kg at time interval- 4 hr", "summary_of_the_method": "as §1"}, "Rattus norvegicus [29]": {"system": "Rattus norvegicus", "experiment": "Tested for acute anti-inflammatory activity of the antirat serum-induced edema in rats at dose of 0.1 mg/kg at time interval- 3h", "summary_of_the_method": "as §1"}, "Rattus norvegicus [30]": {"system": "Rattus norvegicus", "experiment": "Tested for acute anti-inflammatory activity of carrageenan-induced foot edema in rats at dose of 10 mg/kg at time interval- 4 hr", "summary_of_the_method": "as §2"}}, "data": [{"smiles": "COc1ccc2c(c1)c(CC(=O)O)c(C)n2C(=O)c1ccc(Cl)cc1", "note": "[INDOMETHACIN]", "values": [{"measurement": "inhibition in vivo at 0.1 mg/kg", "setting": "Rattus norvegicus [1]", "value": -7.9, "unit": "%"}, {"measurement": "inhibition in vivo at 10 mg/kg", "setting": "Rattus norvegicus [2]", "value": 68.7, "unit": "%"}, {"measurement": "inhibition in vivo at 1 mg/kg", "setting": "Rattus norvegicus [3]", "value": -22.2, "unit": "%"}, {"measurement": "inhibition in vivo at 0.1 mg/kg", "setting": "Rattus norvegicus [4]", "value": 4.4, "unit": "%"}, {"measurement": "inhibition in vivo at 10 mg/kg", "setting": "Rattus norvegicus [5]", "value": -21.2, "unit": "%"}, {"measurement": "inhibition in vivo at 10 mg/kg", "setting": "Rattus norvegicus [6]", "value": 25.5, "unit": "%"}, {"measurement": "inhibition in vivo at 10 mg/kg", "setting": "Rattus norvegicus [7]", "value": -1.5, "unit": "%"}, {"measurement": "inhibition in vivo at 10 mg/kg", "setting": "Rattus norvegicus [8]", "value": 24.5, "unit": "%"}, {"measurement": "inhibition in vivo at 10 mg/kg", "setting": "Rattus norvegicus [9]", "value": 22.5, "unit": "%"}, {"measurement": "inhibition in vivo at 1 mg/kg", "setting": "Rattus norvegicus [10]", "value": 29.5, "unit": "%"}, {"measurement": "inhibition in vivo at 0.1 mg/kg", "setting": "Rattus norvegicus [11]", "value": -28.3, "unit": "%"}, {"measurement": "inhibition in vivo at 10 mg/kg", "setting": "Rattus norvegicus [12]", "value": 26.2, "unit": "%"}, {"measurement": "inhibition in vivo at 0.1 mg/kg", "setting": "Rattus norvegicus [13]", "value": -124, "unit": "%"}, {"measurement": "inhibition in vivo at 1 mg/kg", "setting": "Rattus norvegicus [14]", "value": 41.8, "unit": "%"}, {"measurement": "inhibition in vivo at 0.1 mg/kg", "setting": "Rattus norvegicus [15]", "value": -1.7, "unit": "%"}, {"measurement": "inhibition in vivo at 10 mg/kg", "setting": "Rattus norvegicus [16]", "value": 55.5, "unit": "%"}, {"measurement": "inhibition in vivo at 1 mg/kg", "setting": "Rattus norvegicus [17]", "value": -8.1, "unit": "%"}, {"measurement": "inhibition in vivo at 0.1 mg/kg", "setting": "Rattus norvegicus [18]", "value": 1.7, "unit": "%"}, {"measurement": "inhibition in vivo at 1 mg/kg", "setting": "Rattus norvegicus [19]", "value": 10, "unit": "%"}, {"measurement": "inhibition in vivo at 1 mg/kg", "setting": "Rattus norvegicus [20]", "value": 1.6, "unit": "%"}, {"measurement": "inhibition in vivo at 10 mg/kg", "setting": "Rattus norvegicus [21]", "value": -57.1, "unit": "%"}, {"measurement": "inhibition in vivo at 1 mg/kg", "setting": "Rattus norvegicus [22]", "value": 7.5, "unit": "%"}, {"measurement": "inhibition in vivo at 1 mg/kg", "setting": "Rattus norvegicus [23]", "value": 40, "unit": "%"}, {"measurement": "inhibition in vivo at 0.1 mg/kg", "setting": "Rattus norvegicus [24]", "value": 4, "unit": "%"}, {"measurement": "inhibition in vivo at 1 mg/kg", "setting": "Rattus norvegicus [25]", "value": -3, "unit": "%"}, {"measurement": "inhibition in vivo at 0.1 mg/kg", "setting": "Rattus norvegicus [26]", "value": 11.3, "unit": "%"}, {"measurement": "inhibition in vivo at 1 mg/kg", "setting": "Rattus norvegicus [27]", "value": 40.2, "unit": "%"}, {"measurement": "inhibition in vivo at 0.1 mg/kg", "setting": "Rattus norvegicus [28]", "value": 16.9, "unit": "%"}, {"measurement": "inhibition in vivo at 0.1 mg/kg", "setting": "Rattus norvegicus [29]", "value": 4.4, "unit": "%"}, {"measurement": "inhibition in vivo at 10 mg/kg", "setting": "Rattus norvegicus [30]", "value": 65.2, "unit": "%"}]}]}
